Measurements from ChEMBL document CHEMBL1158566, “The bisnaphthalimides as new active lead compounds against Plasmodium falciparum” (Bioorg Med Chem, 2010).
Activity calls are given as the source filed them. The rule behind the calls is not given here.

Columns and labels:
Plasmodium falciparum [1] = assay: Antiplasmodial activity against chloroquine-sensitive Plasmodium falciparum 3D7 assessed as parasite-specific LDH release after 72 hrs by Malstat assay; type: functional, organism-based; conditions: 3D7, 72 h
Summary of the method: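 Synchronized 3D7 ring stages seeded at 1% parasitemia with compound (in H2O or DMSO) across 10 pM–100 µM. DMSO 0.5% served as negative control. Cultured 72 h in triplicate, then viability read as Plasmodium lactate dehydrogenase activity (Malstat). Each compound run two to four times. IC50 and standard deviation calculated.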

[2] = Cytotoxicity against mouse J774.1 cells after 48 hrs by alamar blue satining; type: cell-based; conditions: J774.1, 48 h
Summary of the method: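 J774.1 macrophages at 1×10^5 cells/mL in phenol-red-free RPMI (10% FCS, 2 mM glutamine, 10 mM Hepes pH 7.2, 50 µM 2-mercaptoethanol, antibiotics) with increasing compound concentrations, 24 h at 37 °C, 5% CO2. AlamarBlue added to 10%, further 24 and 48 h incubation. Absorbance read at 540 nm against 630 nm reference. Final DMSO ≤1%, duplicates.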

Plasmodium falciparum [3] = assay: Antiplasmodial activity against blood stage forms of chloroquine-sensitive Plasmodium falciparum 3D7 assessed as dysfunctional intracellular membrane biosynthesis at IC50 after 72 hrs by electron microscopy; type: functional, organism-based
Summary of the method: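 Blood-stage P. falciparum cultured in vitro, exposed 72 h to compound or to 0.5 vol % DMSO control. Fixed in 1% glutaraldehyde/4% paraformaldehyde in PBS, post-fixed in 1% OsO4/1.5% K3[Fe(CN)6], uranyl acetate stained, ethanol-dehydrated and Epon-embedded. Ultrathin sections post-stained with 1% uranyl acetate and examined by transmission EM for intracellular membrane whirls.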

Plasmodium falciparum [4] = assay: Antiplasmodial activity against chloroquine-resistant Plasmodium falciparum Dd2 assessed as parasite-specific LDH release after 72 hrs by Malstat assay; type: functional, organism-based; conditions: Dd2, 72 h
Summary of the method: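 P. falciparum asexual blood stages: synchronized ring-stage cultures at 1% parasitemia, exposed to compounds (in water or DMSO) over 10 pM–100 µM for 72 h in triplicate. 0.5% DMSO served as negative control. Viability was read as parasite lactate dehydrogenase activity (Malstat). Each compound was run two to four times, and IC50 with standard deviation was calculated.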

| IC50 (Plasmodium falciparum [1]) | Compound | IC50 [2] | Activity (Plasmodium falciparum [3]) | IC50 (Plasmodium falciparum [4]) |
| --- | --- | --- | --- | --- |
| > 100 µM | CN(C)CCCN1C(=O)c2cccc3cccc(c23)C1=O | > 100 µM |  |  |
| 22.6 µM | CC(C)(CN1C(=O)c2cccc3cc(N)cc(c23)C1=O)C[N+](C)(C)CCCCCC[N+](C)(C)CC(C)(C)CN1C(=O)c2cccc3cc(N)cc(c23)C1=O | > 100 µM |  |  |
| > 100 µM | C[N+](C)(CCCN1C(=O)c2cccc3cccc(c23)C1=O)CCC[N+](C)(C)CCCN1C(=O)c2cccc3cccc(c23)C1=O | > 100 µM |  |  |
| 0.4 µM | CC(C)(CN1C(=O)c2cccc3cccc(c23)C1=O)C[N+](C)(C)CCCCCC[N+](C)(C)CCCN1C(=O)c2cccc3cccc(c23)C1=O | > 100 µM | Active |  |
| 0.17 µM | C[N+](C)(CCCCCCCCCCC[N+](C)(C)CCCN1C(=O)c2cccc3cccc(c23)C1=O)CCCN1C(=O)c2cccc3cccc(c23)C1=O | > 100 µM |  |  |
| 0.8 µM | CC(C)(CN1C(=O)c2cccc3cccc(c23)C1=O)C[N+](C)(C)CCCCCC[N+](C)(C)CC(C)(C)CN1C(=O)c2cccc3cccc(c23)C1=O | > 100 µM |  |  |
| 7.99 µM | C[N+](C)(CCCCCC[N+](C)(C)CCCN1C(=O)c2cccc3cccc(c23)C1=O)CCCN1C(=O)c2cccc3cccc(c23)C1=O | > 100 µM |  |  |
| 0.145 µM | C[N+](C)(CCCCCCCCCC[N+](C)(C)CCCN1C(=O)c2cccc3cccc(c23)C1=O)CCCN1C(=O)c2cccc3cccc(c23)C1=O | > 100 µM |  |  |
| 0.06 µM | C[N+](C)(CCCCCCCCC[N+](C)(C)CCCN1C(=O)c2cccc3cccc(c23)C1=O)CCCN1C(=O)c2cccc3cccc(c23)C1=O | > 100 µM |  |  |
| 3.48 µM | CC(C)(CN1C(=O)c2cccc3c([N+](=O)[O-])ccc(c23)C1=O)C[N+](C)(C)CCCCCC[N+](C)(C)CC(C)(C)CN1C(=O)c2cccc3c([N+](=O)[O-])ccc(c23)C1=O | > 100 µM |  |  |
| 0.66 µM | CC(C)(CN1C(=O)c2cccc3cc([N+](=O)[O-])cc(c23)C1=O)C[N+](C)(C)CCCCCC[N+](C)(C)CC(C)(C)CN1C(=O)c2cccc3cc([N+](=O)[O-])cc(c23)C1=O | > 100 µM | Active |  |
| 0.064 µM | C[N+](C)(CCCCCCCC[N+](C)(C)CCCN1C(=O)c2cccc3cccc(c23)C1=O)CCCN1C(=O)c2cccc3cccc(c23)C1=O | > 100 µM |  |  |

The remaining lines, values behind:

| Compound | IC50 (Plasmodium falciparum [1]) | IC50 [2] | Activity (Plasmodium falciparum [3]) | IC50 (Plasmodium falciparum [4]) |
| --- | --- | --- | --- | --- |
| C[N+](C)(CCCC[N+](C)(C)CCCN1C(=O)c2cccc3cccc(c23)C1=O)CCCN1C(=O)c2cccc3cccc(c23)C1=O | > 100 µM | > 100 µM |  |  |
| C[N+](C)(C)CCCCCCCCCC[N+](C)(C)C [DECAMETHONIUM BROMIDE] | 0.911 µM | > 100 µM |  |  |
| C[N+](C)(CCCCCCCCCCCC[N+](C)(C)CCCN1C(=O)c2cccc3cccc(c23)C1=O)CCCN1C(=O)c2cccc3cccc(c23)C1=O | 0.219 µM | > 100 µM |  |  |
| C[N+](C)(CCCCC[N+](C)(C)CCCN1C(=O)c2cccc3cccc(c23)C1=O)CCCN1C(=O)c2cccc3cccc(c23)C1=O | > 100 µM | > 100 µM |  |  |
| C[N+](C)(C)CCCCCCCCCCCC[N+](C)(C)C | 0.395 µM | > 100 µM |  |  |
| C[N+](C)(CCCCCCC[N+](C)(C)CCCN1C(=O)c2cccc3cccc(c23)C1=O)CCCN1C(=O)c2cccc3cccc(c23)C1=O | 0.51 µM | > 100 µM |  |  |
| CC(C)(CN1C(=O)c2cccc3c(N)ccc(c23)C1=O)C[N+](C)(C)CCCCCC[N+](C)(C)CC(C)(C)CN1C(=O)c2cccc3c(N)ccc(c23)C1=O | 6.76 µM | > 100 µM |  | 7.39 µM |
| CC(C)(CN1C(=O)c2cccc3cccc(c23)C1=O)C[N+](C)(C)CCCCCCBr | 0.43 µM | > 100 µM |  | 0.89 µM |
| C[N+](C)(C)CCCCCC[N+](C)(C)C [HEXAMETHONIUM BROMIDE] | > 100 µM | > 100 µM |  |  |
| CCC[N+](C)(C)CC(C)(C)CN1C(=O)c2cccc3cccc(c23)C1=O | 9.81 µM | > 100 µM |  | 8.11 µM |
